# SR-BI HDL uptake – inhibitors of mouse SR-BI mediated HDL lipid uptake. Q61009. ldlA[mSR-BI] CHO cells, DiI-HDL uptake fluorescence, 3 h. inhibition, % at 12.5 µM. 0.96% of 320,000 active. AID 488896;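 active = mean replicate inhibition of at least 70% and a set share of replicates each scoring 70 or more; inconclusive = meets just one of the two criteria; inactive = fails both criteria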;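 also: 0% = median of neutral control wells and 100% = median of positive control wells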
# UBC13 inh – blocks human UBC13 polyubiquitin chain formation. AID 485273. 0.47% of 330,000 active. TR-FRET. inhibition, % at 20 µM. P61088; in the data active = inhibition above about 45%, passing the limit was not always enough; inconclusive = no clear call, values can overlap the other calls
# SR-BI uptake up – SR-BI HDL lipid transfer activation | 0.096% of 320,000 active | activation, % at 12.5 µM | AID 504775 | CHO ldlA[mSR-BI] cells, DiI-HDL uptake fluorescence, 3 h; 100 = double the neutral-control signal;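 active = mean replicate activation of at least 60% and every replicate at or above 60%; inconclusive = mean or all-replicate condition met, but not both; inactive = mean below 60% and not all replicates reaching 60%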;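 also: 0% = median plate neutral-control signal and 100% = twice that signal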
#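 system = CHO ldlA[mSR-BI] cells, LDL receptor-null, SR-BI overexpressing | medium = Ham's F12 with 0.5% BSA, HEPES 25 mM, pH 7.4 | probe or stimulus = DiI-HDL 10 µg/mL | compound dosing = single-point compound dose | incubation = compound exposure 3 h, 37 °C | technique = DiI fluorescence, bottom read | read-out = cell-associated DiI fluorescence as measure of HDL uptake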
# Neddyl block – cullin neddylation inhibition. TR-FRET cullin neddylation, biochemical. inhibition, % at 25 µM. 0.58% of 360,000 active. AID 651699; in the data active = inhibition above about 36%
# Target sequence (P61081 whole entry, looked up): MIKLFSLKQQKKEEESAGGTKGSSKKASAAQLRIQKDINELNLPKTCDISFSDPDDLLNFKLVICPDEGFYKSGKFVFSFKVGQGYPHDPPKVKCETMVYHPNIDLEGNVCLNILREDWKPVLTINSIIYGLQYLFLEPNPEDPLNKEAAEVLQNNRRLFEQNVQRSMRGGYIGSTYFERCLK
# Target sequence (Q13564 whole entry, looked up): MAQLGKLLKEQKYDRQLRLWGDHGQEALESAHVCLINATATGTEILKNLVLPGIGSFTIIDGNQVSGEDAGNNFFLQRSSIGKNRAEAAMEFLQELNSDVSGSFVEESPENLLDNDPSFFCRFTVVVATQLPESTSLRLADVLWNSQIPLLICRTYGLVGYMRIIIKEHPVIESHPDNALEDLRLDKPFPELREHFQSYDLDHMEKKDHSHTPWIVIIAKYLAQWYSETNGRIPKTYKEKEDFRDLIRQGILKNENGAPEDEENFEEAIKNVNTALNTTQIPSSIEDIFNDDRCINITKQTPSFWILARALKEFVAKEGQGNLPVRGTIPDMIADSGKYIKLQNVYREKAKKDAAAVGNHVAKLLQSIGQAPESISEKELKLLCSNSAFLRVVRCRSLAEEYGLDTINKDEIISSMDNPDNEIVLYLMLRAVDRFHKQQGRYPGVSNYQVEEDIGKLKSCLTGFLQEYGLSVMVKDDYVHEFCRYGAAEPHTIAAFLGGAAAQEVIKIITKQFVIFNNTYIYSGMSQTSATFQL
# Casp3 counter – inhibits human caspase-3 in UBC13 counter-screen. shares compounds with UBC13 inh. Recombinant caspase-3, Caspase-Glo 3/7 luminescence, 60 min. inhibition, % at 20 µM. 4% of 1,400 active. AID 488856;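 active = mean inhibition across replicates above about 26%, limit read from the data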;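 also: plate controls were DMSO with caspase-3 for no effect and DMSO wells lacking enzyme for full effect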
# UBC13 confirm – confirmation of human UBC13 polyubiquitin inhibitors; UBC13 polyubiquitination, TR-FRET, biochemical; 68% of 1,400 active; shares compounds with UBC13 inh; inhibition, % at 10 µM; in the data active = inhibition above about 45%; inconclusive = no clear call, values can overlap the other calls
# * hit, by the source's call; ? = inconclusive; / = no result given. The list is not random: actives were taken first. Their share in the collection is about 1.9%.
SMILES,SR-BI HDL uptake,UBC13 inh,SR-BI uptake up,Neddyl block,Casp3 counter,UBC13 confirm
CC(C)(C)S(=O)N1Cc2cc(CO)cc(CCO)c2[C@H]1CCO (stereo not given in full),-8.9,/,8.9,7.5,/,/
COc1ccc(CNC(=O)c2ccc3c(=O)n(CCCN4CCCC4=O)c(=S)[nH]c3c2)cc1,4.2,23.1,-4.2,-14.9,/,/
O=C(NCC1CCN(Cc2ccc(F)cc2)CC1)C1CCCN(c2ncnc3c2nc2n3CCCCC2)C1 (stereo not given),-9.5,78.5*,9.5,9.7,-2.8,95.4*
Cc1ccc(C)c(Nc2c([N+](=O)[O-])cc(C(=O)N3CC(=O)Nc4ccccc43)cc2[N+](=O)[O-])c1,?,-47.3,-71.7,-34.9,/,/
COc1ccc(C[C@@H]2CN3C(=NC[C@@H]3Cc3ccc(O)cc3)N2C[C@H](C)NC(=O)CCC2CCCCC2)cc1,-3.4,56.2*,3.4,-3.0,-0.4,38.3
CCOC(=O)c1ccc(NC(=O)c2nc[nH]c2C(=O)N[C@H](C)c2ccccc2)cc1,17.8,70.3*,-17.8,20.7,-3.4,34.2
COC(=O)C1=C(C)N(Cc2ccccc2)C(=NCC(C)C)N[C@H]1c1cccc(F)c1,3.2,50.7*,-3.2,-22.9,-3.5,40.3
CC(c1ccccc1)N1CC(C(=O)N2CCN(Cc3ccc(C#N)cc3)CC2)CC1=O (stereo not given),-19.6,-0.8,19.6,13.4,/,/
Oc1[nH]c2ccccc2c1N=NC(=S)NCCc1ccccc1,-17.4,/,17.4,-19.4,/,/
CC(C)Cn1nc(C(=O)Nc2cccc(C(=O)NC3CC3)c2)c2ccccc2c1=O,59.8,-3.8,-59.8,6.8,/,/
O=C(CCC1CCCCC1)NCCN1C2=NC[C@H](Cc3ccccc3)N2C[C@H]1Cc1ccc(O)cc1,-4.7,64.6*,4.7,-14.2,2.3,60.5*
CCCCC(=O)N(C)c1c(C)nc2ccc(C(=O)NCc3ccccc3OC)cn12,/,/,/,13.6,/,/
CCOc1cc(CNCCc2ccc(S(N)(=O)=O)cc2)ccc1OCc1ccc(Cl)cc1,4.5,58.5*,-4.5,-2.7,8.1,65.8*
COc1ccnc2c1c(=O)n(Cc1ccc(F)cc1)c(=O)n2C,-16.9,56.7*,16.9,-68.0,0.4,66.7*
O=C1c2cc(Cl)ccc2OC2(CCNCC2)C12CC(c1ccccc1)=NO2 (stereo not given),-1.4,42.1,1.4,-2.7,/,/
Cc1cccc(NC(=S)NNC(=O)c2ccccc2Br)c1,-8.1,-15.8,8.1,-1.4,/,/
CCN1CCN(Cc2ccc(NC(=O)c3cc(NC(=O)c4cc(-c5ccc(OC)cc5)n[nH]4)cc(OC)c3)cc2C(F)(F)F)CC1,2.0,60.9*,-2.0,3.8,1.7,44.3
COC(=O)C[C@H]1C[C@H]2c3cc(NC(=O)Cc4ccncc4)ccc3O[C@H]2[C@@H](CO)O1,/,/,/,7.5,/,/
COc1ccc(/C=C/C(=O)Nc2c(C)nn(C)c2C)cc1COc1ccc(Cl)cc1Br,53.2,60.1*,-53.2,2.5,-1.9,63.2*
CC(C)(C)c1ccc(-c2nc3c(C#N)c(-c4ccc5c(c4)OCO5)ccn3n2)cc1,7.4,47.6*,-7.4,-61.8,-4.1,?
c1ccc(CN2CCC(N3CCC(N4CCCCCC4)CC3)CC2)cc1,-8.9,4.0,8.9,6.7,/,/
CCCCCCCCCCOC(=O)Cn1c(COc2ccccc2C)[n+](C)c2ccccc21,-20.5,45.2*,20.5,14.3,0.7,44.2
CC(C)Oc1ccc(Cl)cc1Nc1nc(NCCO)nc(N2CCCC2)n1,43.0,59.7*,-43.0,-7.4,7.8,34.3
O=C(CC1C(=O)NCCN1Cc1cccc(F)c1F)NCCCC1CCCC1 (stereo not given),6.1,3.1,-6.1,9.7,/,/
COc1ccc(Cl)cc1Nc1nc(NCCO)nc(N2CCCCC2)n1,27.5,62.3*,-27.5,-8.4,5.9,32.0
SMILES,SR-BI HDL uptake,UBC13 inh,SR-BI uptake up,Neddyl block,Casp3 counter,UBC13 confirm
CCOc1cc(S(=O)(=O)NCc2ccc(OC)cc2)c(OCC)cc1-n1cnnn1,-3.4,0.8,3.4,20.0,/,/
Cc1ccc(C(=O)NCCN2C3=NC[C@H](C)N3C[C@H]2Cc2ccc(O)cc2)cc1Br,-16.0,20.6,16.0,-25.3,/,/
CCN1CCN(Cc2ccc(NC(=O)c3ccc(C)c(NC(=O)c4c[nH]c5cc(C(F)(F)F)ccc5c4=O)c3)cc2C(F)(F)F)CC1,16.9,107.5*,-16.9,4.8,-4.6,100.0*
CCNC(C(=O)c1c[nH]c2c(CC)cccc12)c1ccccc1 (stereo not given),/,50.0*,/,12.3,-0.8,64.3*
CN1CCN(C(=O)CCN2C(=O)/C(=C/c3ccccc3Cl)SC2=S)CC1,22.3,69.3*,-22.3,-23.7,-3.3,87.0*
Cc1cccc(NC(=O)N2CCc3ccccc3C2)c1C,9.1,5.1,-9.1,1.5,/,/
COc1cc(OC)cc(C(=O)Nc2nc3ccc(S(C)(=O)=O)cc3s2)c1,69.7,-2.3,-69.7,-108.4,/,/
COC(=O)c1cc(C(=O)N2CCN(C(=O)c3ccco3)CC2)cc([N+](=O)[O-])c1,-13.6,1.2,13.6,-35.9,/,/
CCN1CCN(Cc2ccc(NC(=O)c3cc(NC(=O)c4cncc(-c5cccs5)c4)cc(OC)c3)cc2C(F)(F)F)CC1,/,102.2*,/,2.5,-6.7,90.7*
COC(=O)C1=C(C)N(Cc2ccccc2)C(=NCCc2ccccn2)N[C@H]1c1cccc(C(F)(F)F)c1,-32.7,51.7*,32.7,-8.3,2.0,58.1*
Cc1ccnc(N/C=C(/NC(=O)c2ccccc2)C(=O)N/N=C\c2ccc(Cl)cc2)n1,/,4.2,/,-3.5,/,/
N#CCC(=O)N/N=C/c1ccc(N2N=C(c3ccccc3)CC2c2ccccc2)cc1 (stereo not given),/,-0.6,/,/,/,/
Cc1ccc(NC(=S)NNC(=O)c2nnn(-c3ccccc3)c2C)cc1,20.5,45.0*,-20.5,9.1,3.2,48.2*
CCCOc1ccc(C(=O)NNC(=S)NC(=O)CC)cc1,-30.8,66.4*,30.8,-9.4,-0.3,82.7*
CC1CC(C)C(=NNC(N)=O)C(C(O)CC2CCC(=O)NC2=O)C1 (stereo not given),-14.9,/,14.8,-3.1,/,/
CCCCOc1ccc(-c2cnc3ccccc3n2)cc1,-5.0,53.7*,5.0,-106.3,92.9*,?

# Source: PubChem (several laboratories)
